In general, viability refers to a read-out of living cells in per cent, often relative to untreated cells. What is called inhibition is the relative decrease from the control value, in per cent.

The text below walks through data of PubChem BioAssay.

Activity calls are given as the source filed them. Rule as the data show it, unless noted: active = inhibition above about 30%; inactive = the rest.

Assay [1] is described as follows: Her2 expression decrease, cell viability multiplex – SKBR3 breast tumor cells, AlphaScreen, ATP viability, primary screen (AID 461;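 active = Her2 level under about 52% in both replicate screens, with viability over 70% of control, limit read from the data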;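 as to Her2 level: lower value means less Her2 protein in the cells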;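 as to viability: percent of carrier control wells set as 100% viability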). The following applies: SKBR3 Her2 protein level, 18-24 h, measured here: SKBR3 viability, ATP luminescence, at 10 µM.
In assay [2] the target is Receptor tyrosine-protein kinase erbB-2 (Homo sapiens) (UniProt P04626). Described as above. The following applies: 18-24 h, at 10 µM, stronger effect = lower value.
Assay [3] is described as follows: reduced viability of SK-BR-3 breast cancer cells – cell-based, 24 h, human, pilot screen (AID 572;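 active = viability at or below 10% of carrier control in both of two separate runs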;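 also: compound exposure lasted between 18 and 24 h rather than exactly 24 h; 100% = carrier-treated control wells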). Conditions: SK-BR-3 viability, CellTiter-Glo luminescence, at 10 µM, stronger effect = lower value. Background: ATP-based viability assays read luminescence as a measure of living cells.
The nature of assay [4]: HUVEC growth inhibition – cell-based, human, primary screen (AID 575;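 active = viability at or below 30% in both replicate assays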;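 also: 100% = median of untreated cell wells with 0.1% DMSO on each plate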). The following applies: HUVEC proliferation, CellTiter-Glo luminescence, 72 h; at 10 µM; stronger effect = lower value. The essentials:
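Timing: 72 h treatment at 37 °C; material: HUVEC primary cells; technique: CellTiter-Glo luminescence measuring cellular ATP; controls: vehicle and MePR control wells; measure: percent of median DMSO-control luminescence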

Assay [5] is described as follows: H69AR cell proliferation blockers – human, duplicate replicates, primary screen (AID 580;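 active = viability at or under a set limit in both replicates, limit being median viability minus 3 SD, cut at about 48% in these data, passing the limit was not always enough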;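 also: 100% = mean luminescence of untreated wells and 0% = no signal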). The following applies: H69AR lung tumor cells viability, ATP luminescence, 72 h; at 10 µM; stronger effect = lower value.
A short description of assay [6]: MRP1 drug-resistance reversers in H69AR cells – cell-based, doxorubicin co-treatment, pilot screen (AID 601;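 active = viability loss from added drug above about 55%, and viability with drug at most 40%, in both replicates, limit read from the data, passing the limit was not always enough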). The following applies: CellTiter-Glo, 72 h, at 10 µM; for differential viability (reversal): stronger effect = higher value.
A short description of assay [7]: yeast transport mutant growth inhibition pilot in 384-well plates, post-Golgi transport modulator project (AID 636; in the data active = inhibition above about 31%). The following applies: absorbance 615 nm, about 18 h, stronger effect = higher value.
A short description of assay [8]: growth suppression of yeast trafficking mutant, preliminary HTS, modulators of trafficking downstream of Golgi apparatus project, 1536-format plate, OD 615 nm (AID 637). The following applies: yeast transport mutant growth, absorbance 615 nm, 18 h; stronger effect = higher value.
Where [9] appears, read: H69AR cells + 2 uM doxorubicin, measured here: viability with 2 uM doxorubicin, stronger effect = lower value.
Setting [10] is: H69AR cells, compound alone cytotoxicity.

Chain of Receptor tyrosine-protein kinase erbB-2 (Homo sapiens) (P04626 whole entry, looked up): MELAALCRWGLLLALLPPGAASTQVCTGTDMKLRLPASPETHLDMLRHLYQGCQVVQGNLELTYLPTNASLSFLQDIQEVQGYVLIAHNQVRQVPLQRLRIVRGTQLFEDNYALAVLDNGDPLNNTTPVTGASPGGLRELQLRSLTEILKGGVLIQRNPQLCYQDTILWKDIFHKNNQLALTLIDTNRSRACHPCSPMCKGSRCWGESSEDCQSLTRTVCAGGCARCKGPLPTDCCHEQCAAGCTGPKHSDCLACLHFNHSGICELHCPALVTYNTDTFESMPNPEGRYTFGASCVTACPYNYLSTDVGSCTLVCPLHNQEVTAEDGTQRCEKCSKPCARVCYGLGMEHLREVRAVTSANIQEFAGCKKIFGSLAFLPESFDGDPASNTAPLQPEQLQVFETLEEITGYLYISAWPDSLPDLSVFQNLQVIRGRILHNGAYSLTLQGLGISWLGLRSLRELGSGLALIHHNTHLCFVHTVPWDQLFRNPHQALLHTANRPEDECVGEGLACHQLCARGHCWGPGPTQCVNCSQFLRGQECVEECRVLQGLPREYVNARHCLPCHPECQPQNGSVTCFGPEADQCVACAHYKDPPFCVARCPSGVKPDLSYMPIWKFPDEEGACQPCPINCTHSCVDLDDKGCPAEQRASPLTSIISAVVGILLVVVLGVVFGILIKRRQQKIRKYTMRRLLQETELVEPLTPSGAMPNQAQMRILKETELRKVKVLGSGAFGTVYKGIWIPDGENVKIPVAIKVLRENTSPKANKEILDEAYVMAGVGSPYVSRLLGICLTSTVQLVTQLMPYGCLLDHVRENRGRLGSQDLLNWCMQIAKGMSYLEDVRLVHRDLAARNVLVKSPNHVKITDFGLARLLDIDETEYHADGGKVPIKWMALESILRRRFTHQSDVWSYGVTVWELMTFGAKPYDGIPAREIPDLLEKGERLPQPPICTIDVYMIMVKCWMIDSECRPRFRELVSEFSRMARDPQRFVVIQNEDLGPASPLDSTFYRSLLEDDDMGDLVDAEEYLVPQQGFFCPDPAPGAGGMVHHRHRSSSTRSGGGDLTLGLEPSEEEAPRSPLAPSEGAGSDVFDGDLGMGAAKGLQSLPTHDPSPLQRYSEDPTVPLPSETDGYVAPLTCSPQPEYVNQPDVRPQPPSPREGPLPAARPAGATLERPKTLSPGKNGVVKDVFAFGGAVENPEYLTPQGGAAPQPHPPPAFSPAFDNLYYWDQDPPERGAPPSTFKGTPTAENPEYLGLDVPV

As for `COC(=O)C1=C(C)NC(=O)C1(NC(=O)CN1CCCC1=O)C(F)(F)F` (stereo not given), the viability in assay [1] is 116%; in assay [3] it was 116% (inactive); in assay [4], 105% (inactive); in assay [5] it was 101% (inactive); in assay [6] (setting [9]), 98.3%; in assay [6] (setting [10]) it was 101%. In assay [2], the Her2 level is 91% (inactive). In assay [6] (H69AR cells + 2 uM doxorubicin), the differential viability (reversal) is 3.15% (inactive). Also, the inhibition is -4.34% (inactive) in assay [7] and -6.03% (inactive) in assay [8].
As for `O=C(NCc1nnc(SCC(=O)N2CCCCCC2)o1)c1ccco1`, the viability in assay [1] is 104%; in assay [3], 104% (inactive); in assay [4] it was 101% (inactive); in assay [5] it was 111% (inactive); in assay [6] (setting [9]), 92.8%; in assay [6] (setting [10]), 111%. The Her2 level in assay [2] is 100% (inactive). The differential viability (reversal) in assay [6] (H69AR cells + 2 uM doxorubicin) was 18.3% (inactive). Moreover, the values for the inhibition in assay [7] and in assay [8] were -4.27% (inactive) and -0.48% (inactive), respectively.
As to `CC(=O)c1cc(C#N)c(SCC(=O)OC(C)C)nc1C`, the viability in assay [1] is 102%; in assay [3], 102% (inactive); in assay [4] it was 88% (inactive); in assay [5], 61.2% (inactive); in assay [6] (setting [9]), 37.9%; in assay [6] (setting [10]) it was 61.2%. The Her2 level in assay [2] was 80.5% (inactive). Further, the differential viability (reversal) in assay [6] (H69AR cells + 2 uM doxorubicin) is 23.3% (inactive). Also, the inhibition in assay [7] was -7.03% (inactive); in assay [8], 5.67% (inactive).
For `CC(C)CCNC(=O)NC(=O)CSc1nnc(COc2ccccc2Cl)o1`, the viability in assay [1] is 99%; in assay [3] it was 99% (inactive); in assay [4], 81% (inactive); in assay [5], 93% (inactive); in assay [6] (setting [9]), 87.1%; in assay [6] (setting [10]), 93%. Also, in assay [2], the Her2 level was 80.5% (inactive). The differential viability (reversal) in assay [6] (H69AR cells + 2 uM doxorubicin) was 5.9% (inactive). Also, the inhibition in assay [7] is -2.24% (inactive); in assay [8] it was -5.87% (inactive).
As to `COc1ccc(C)cc1NC(=O)COCC(=O)O`, the viability in assay [1] is 106%; in assay [3] it was 106% (inactive); in assay [4] it was 92.4% (inactive); in assay [5], 103% (inactive); in assay [6] (setting [9]), 95.2%; in assay [6] (setting [10]), 103%. For the same compound, in assay [2], the Her2 level was 114% (inactive). In assay [6] (H69AR cells + 2 uM doxorubicin), the differential viability (reversal) is 7.92% (inactive). In addition, the inhibition in assay [7] was -6.89% (inactive); in assay [8], -3.49% (inactive).
In the case of `COc1cc(Cl)c(C)cc1NC(=O)COC(=O)c1cnc(C)cn1`, the viability in assay [1] is 108%; in assay [3], 108% (inactive); in assay [4] it was 95.1% (inactive); in assay [5] it was 97% (inactive); in assay [6] (setting [9]) it was 99.3%; in assay [6] (setting [10]), 97%. For the same compound, the Her2 level in assay [2] was 110% (inactive). For the same compound, the differential viability (reversal) in assay [6] (H69AR cells + 2 uM doxorubicin) is -2.33% (inactive). Also, the inhibition is -4.25% (inactive) in assay [7] and -0.95% (inactive) in assay [8].
For the compound `O=C(Cn1ncc2c(=O)oc3ccccc3c21)NCC1CCCO1` (stereo not given), the viability is 104% in assay [1]; 104% (inactive) in assay [3]; 108% (inactive) in assay [4]; 94.8% (inactive) in assay [5]; 102% in assay [6] (setting [9]); 94.8% in assay [6] (setting [10]). Further, in assay [2], the Her2 level was 102% (inactive). For the same compound, in assay [6] (H69AR cells + 2 uM doxorubicin), the differential viability (reversal) is -7.15% (inactive). In addition, the inhibition in assay [7] was -3.59% (inactive); in assay [8] it was -1.17% (inactive).
As to `COc1ccc(/C=N/n2c(=O)[nH]c3c([nH]c4ccc(C)cc43)c2=O)cc1CN1CCOCC1`, the viability in assay [1] was 112%; in assay [3] it was 112% (inactive); in assay [4], 95.6% (inactive); in assay [5], 84.6% (inactive); in assay [6] (setting [9]) it was 83.7%; in assay [6] (setting [10]) it was 84.6%. Besides, the Her2 level in assay [2] was 100% (inactive). For the same compound, the differential viability (reversal) in assay [6] (H69AR cells + 2 uM doxorubicin) was 0.925% (inactive). The values for the inhibition in assay [7] and in assay [8] were -1.71% (inactive) and 12% (inactive), respectively.
As to `COc1ccc2c(c1)C1(C)CC(C)(C)N2C(=O)N1c1ccccc1` (stereo not given), the viability is 101% in assay [1]; 101% (inactive) in assay [3]; 61.5% (inactive) in assay [4]; 67.3% (inactive) in assay [5]; 84% in assay [6] (setting [9]); 67.3% in assay [6] (setting [10]). For the same compound, in assay [2], the Her2 level is 89.5% (inactive). Besides, in assay [6] (H69AR cells + 2 uM doxorubicin), the differential viability (reversal) was -16.7% (inactive). Further, the inhibition in assay [7] was -5.07% (inactive); in assay [8], -5.41% (inactive).
`Cc1cccc(OCCCC(=O)O)c1`: the viability in assay [1] is 101%; in assay [3], 101% (inactive); in assay [4], 93.5% (inactive); in assay [5], 89.4% (inactive); in assay [6] (setting [9]), 93.5%; in assay [6] (setting [10]), 89.4%. Also, the Her2 level in assay [2] is 102% (inactive). Besides, the differential viability (reversal) in assay [6] (H69AR cells + 2 uM doxorubicin) is -4.09% (inactive). Besides, the inhibition is -4.73% (inactive) in assay [7] and -6.83% (inactive) in assay [8].
Consider `Cn1c(=O)c2c(nc(Br)n2CCSc2ncccn2)n(C)c1=O`, for which the viability in assay [1] is 98%; in assay [3], 98% (inactive); in assay [4], 106% (inactive); in assay [5], 103% (inactive); in assay [6] (setting [9]), 81.1%; in assay [6] (setting [10]), 103%. Also, the Her2 level in assay [2] was 114% (inactive). Further, in assay [6] (H69AR cells + 2 uM doxorubicin), the differential viability (reversal) was 21.7% (inactive). The figures for the inhibition in assay [7] and in assay [8] were -1.87% (inactive) and -10.2% (inactive), respectively.
As to `O=C(NCC(=O)N(c1ccc2c(c1)OCCO2)C(C(=O)NC1CCCC1)c1ccco1)c1ccco1` (stereo not given), the viability in assay [1] was 92%; in assay [3] it was 92% (inactive); in assay [4], 97.2% (inactive); in assay [5], 92.1% (inactive); in assay [6] (setting [9]) it was 78.7%; in assay [6] (setting [10]) it was 92.1%. Also, in assay [2], the Her2 level was 102% (inactive). Moreover, the differential viability (reversal) in assay [6] (H69AR cells + 2 uM doxorubicin) was 13.4% (inactive). Besides, the results for the inhibition in assay [7] and in assay [8] were -4.53% (inactive) and -9.05% (inactive), respectively.
`COc1ccccc1CNC(=O)N[C@@H](Cc1ccccc1)C(=O)O`: the viability in assay [1] is 102%; in assay [3], 102% (inactive); in assay [4], 114% (inactive); in assay [5] it was 93.2% (inactive); in assay [6] (setting [9]) it was 81%; in assay [6] (setting [10]), 93.2%. For the same compound, the Her2 level in assay [2] was 80% (inactive). Moreover, in assay [6] (H69AR cells + 2 uM doxorubicin), the differential viability (reversal) was 12.2% (inactive). Further, the inhibition in assay [7] was -5.81% (inactive); in assay [8], 10.5% (inactive).
In the case of `O=C(CSc1nnc(CNC(=O)c2cccs2)o1)Nc1cccc(C(F)(F)F)c1`, the viability in assay [1] is 83.5%; in assay [3] it was 83.5% (inactive); in assay [4], 82.7% (inactive); in assay [5], 92.8% (inactive); in assay [6] (setting [9]), 90.9%; in assay [6] (setting [10]), 92.8%. Also, the Her2 level in assay [2] is 98.5% (inactive). Also, in assay [6] (H69AR cells + 2 uM doxorubicin), the differential viability (reversal) is 1.86% (inactive). For the same compound, the figures for the inhibition in assay [7] and in assay [8] were -0.13% (inactive) and -7% (inactive), respectively.
For the compound `Cc1nnc(SCc2nc3ccccc3s2)n1-c1ccccc1`, the viability in assay [1] is 88%; in assay [3], 88% (inactive); in assay [4] it was 75.4% (inactive); in assay [5], 76% (inactive); in assay [6] (setting [9]), 81.3%; in assay [6] (setting [10]), 76%. Besides, the Her2 level in assay [2] was 83% (inactive). In addition, in assay [6] (H69AR cells + 2 uM doxorubicin), the differential viability (reversal) is -5.34% (inactive). Also, the inhibition in assay [7] was -6% (inactive); in assay [8], -0.48% (inactive).
Turning to `O=C(NCc1ccco1)c1cccn2c(=O)c3sccc3nc12`, the viability in assay [1] was 104%; in assay [3] it was 104% (inactive); in assay [4], 82.5% (inactive); in assay [5], 58.4% (inactive); in assay [6] (setting [9]), 82.4%; in assay [6] (setting [10]), 58.4%. Further, the Her2 level in assay [2] is 74.5% (inactive). For the same compound, the differential viability (reversal) in assay [6] (H69AR cells + 2 uM doxorubicin) was -24% (inactive). Also, the inhibition in assay [7] is -1.2% (inactive); in assay [8] it was -7.87% (inactive).
